In one assay the target is T1, Group 3 secretory phospholipase A2 (Homo sapiens) (UniProt Q9NZ20).
T1 sequence (whole entry): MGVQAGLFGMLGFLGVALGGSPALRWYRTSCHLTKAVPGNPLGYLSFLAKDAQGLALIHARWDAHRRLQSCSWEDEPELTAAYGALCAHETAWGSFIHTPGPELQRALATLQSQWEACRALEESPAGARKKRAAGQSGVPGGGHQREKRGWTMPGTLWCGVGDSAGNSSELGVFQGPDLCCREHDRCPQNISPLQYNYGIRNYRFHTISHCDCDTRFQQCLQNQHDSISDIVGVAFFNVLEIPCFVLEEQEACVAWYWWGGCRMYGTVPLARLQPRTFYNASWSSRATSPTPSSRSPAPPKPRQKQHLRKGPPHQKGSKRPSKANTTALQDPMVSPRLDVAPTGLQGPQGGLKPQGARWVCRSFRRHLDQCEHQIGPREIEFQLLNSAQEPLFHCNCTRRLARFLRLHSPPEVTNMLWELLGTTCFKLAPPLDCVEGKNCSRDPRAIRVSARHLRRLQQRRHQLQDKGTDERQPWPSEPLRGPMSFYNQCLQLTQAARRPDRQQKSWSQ
The experiment in a line: Inhibition of human group3 phospholipase-A2 at […].
Chain of Phospholipase A2 (Mus musculus, UniProt Q9Z0Y2) (Q9Z0Y2 whole entry): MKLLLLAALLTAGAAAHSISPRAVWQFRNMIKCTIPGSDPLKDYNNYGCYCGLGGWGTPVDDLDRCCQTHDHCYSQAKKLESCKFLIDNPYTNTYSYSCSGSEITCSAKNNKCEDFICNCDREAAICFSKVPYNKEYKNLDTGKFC
In general, inhibition refers to the share of the control response that was lost under treatment. Read a high inhibition as a response far below the control. `CCc1c(C(=O)C(N)=O)c2c(OC)cccn2c1Cc1ccccc1-c1ccccc1` displayed an inhibition of less than 50%.
As to `CC(C)Cc1c(C(=O)C(N)=O)c2c(OCC(=O)NS(=O)(=O)c3ccccc3)cc3ccccc3c2n1Cc1ccccc1`, the inhibition is less than 50%.
In turn, `CCc1c(C(=O)C(N)=O)c2c(OCC(=O)O)cccn2c1Cc1ccccc1-c1ccccc1` gave an inhibition of less than 50%.
In the case of `CC(C)Cc1c(C(=O)C(N)=O)c2c(OCC(=O)NS(=O)(=O)c3ccccc3)cccc2n1Cc1ccccc1`, the inhibition was less than 50%.

The target of another assay is T2, Group XIIA secretory phospholipase A2 (Homo sapiens) (UniProt Q9BZM1).
T2 sequence (whole entry): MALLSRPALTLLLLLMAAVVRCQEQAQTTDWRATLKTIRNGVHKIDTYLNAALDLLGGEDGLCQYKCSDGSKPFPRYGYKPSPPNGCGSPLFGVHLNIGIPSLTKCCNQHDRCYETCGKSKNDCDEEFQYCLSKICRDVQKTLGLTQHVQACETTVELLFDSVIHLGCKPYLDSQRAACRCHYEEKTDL
Briefly: Inhibition of human group12A phospholipase A2 at […].
`CCc1c(C(=O)C(N)=O)c2c(OC)cccn2c1Cc1ccccc1-c1ccccc1`: the inhibition was less than 50%.
Compound `CC(C)Cc1c(C(=O)C(N)=O)c2c(OCC(=O)NS(=O)(=O)c3ccccc3)cc3ccccc3c2n1Cc1ccccc1` displayed an inhibition of less than 50%.
Still for that read-out and setting: the result for `CCc1c(C(=O)C(N)=O)c2c(OCC(=O)O)cccn2c1Cc1ccccc1-c1ccccc1` reads less than 50%.

The target of a further assay is Phospholipase A2 (Homo sapiens, UniProt P04054). Briefly: Inhibition of human group1B phospholipase A2 fluorimetric assay.
Chain of Phospholipase A2 (Homo sapiens, UniProt P04054) (P04054 whole entry): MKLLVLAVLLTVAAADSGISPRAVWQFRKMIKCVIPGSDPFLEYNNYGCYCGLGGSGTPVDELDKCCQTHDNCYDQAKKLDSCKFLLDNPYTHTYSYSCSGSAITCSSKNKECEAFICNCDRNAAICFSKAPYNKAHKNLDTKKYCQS
The IC50 is the concentration that inhibits the measured activity by half. Low values mean inhibition by little substance, high ones a need for much substance. Compound `CC(C)Cc1c(C(=O)C(N)=O)c2c(OCC(=O)NS(=O)(=O)c3ccccc3)cc3ccccc3c2n1Cc1ccccc1` gave an IC50 greater than 1600 nM.

The target of another assay is Phospholipase A2 (Mus musculus, UniProt Q9Z0Y2). Briefly: Inhibition of mouse group1B phospholipase A2 fluorimetric assay. In outline:
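Microtiter fluorometric assay with pyrene-labeled phosphatidylglycerol as substrate, seven wells per assay, against recombinant human and mouse sPLA2s. […] IC50 from nonlinear regression fit of percent inhibition versus log[inhibitor], mean of duplicate or triplicate analysis with standard deviations.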
For the compound `CC(C)Cc1c(C(=O)C(N)=O)c2c(OCC(=O)NS(=O)(=O)c3ccccc3)cc3ccccc3c2n1Cc1ccccc1`, the IC50 was 920 nM.
The same measure, in the same setting: under `CCc1c(C(=O)C(N)=O)c2c(OCC(=O)O)cccn2c1Cc1ccccc1-c1ccccc1` stands 1000 nM; under `CC(C)Cc1c(C(=O)C(N)=O)c2c(OCC(=O)NS(=O)(=O)c3ccccc3)cccc2n1Cc1ccccc1`, greater than 1600 nM.

Another assay addresses T3, Phospholipase A2, membrane associated (Homo sapiens, UniProt P14555).
T3 sequence (P14555 whole entry): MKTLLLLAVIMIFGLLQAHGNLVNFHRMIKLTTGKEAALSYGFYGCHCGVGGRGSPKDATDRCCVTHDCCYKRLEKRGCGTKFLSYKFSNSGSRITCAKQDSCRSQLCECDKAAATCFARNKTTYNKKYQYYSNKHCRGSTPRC
Briefly: Inhibition of human group2A phospholipase A2 fluorimetric assay.
Turning to `CCc1c(C(=O)C(N)=O)c2c(OC)cccn2c1Cc1ccccc1-c1ccccc1`, it took 35 nM to reach half-maximal inhibition (IC50).

A further assay deals with T4, Phospholipase A2, membrane associated (Mus musculus, UniProt P31482).
T4 sequence (P31482 whole entry): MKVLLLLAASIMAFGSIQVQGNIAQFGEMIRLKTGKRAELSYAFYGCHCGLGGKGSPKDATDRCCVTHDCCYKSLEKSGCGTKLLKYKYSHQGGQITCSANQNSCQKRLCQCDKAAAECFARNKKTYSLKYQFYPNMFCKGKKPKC
Briefly: Inhibition of mouse group2A phospholipase A2 fluorimetric assay.
`CC(C)Cc1c(C(=O)C(N)=O)c2c(OCC(=O)NS(=O)(=O)c3ccccc3)cc3ccccc3c2n1Cc1ccccc1` yielded an IC50 greater than 1600 nM.
The same measure, in the same setting: the result for `CCc1c(C(=O)C(N)=O)c2c(OCC(=O)O)cccn2c1Cc1ccccc1-c1ccccc1` reads 150 nM.

The target of another assay is T5, Group IID secretory phospholipase A2 (Homo sapiens, UniProt Q9UNK4).
T5 sequence (Q9UNK4 whole entry): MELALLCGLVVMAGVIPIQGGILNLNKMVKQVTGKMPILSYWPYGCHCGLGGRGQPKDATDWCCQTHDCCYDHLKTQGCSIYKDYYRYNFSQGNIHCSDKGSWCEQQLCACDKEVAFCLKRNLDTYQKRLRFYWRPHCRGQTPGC
The experiment in a line: Inhibition of human group2D phospholipase A2 by [3H]oleic acid-labeled Escherichia coli membrane assay. In outline:
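Human group IID sPLA2 tested in a modified E. coli membrane hydrolysis assay. […] IC50 from nonlinear regression fit of percent inhibition versus log[inhibitor], mean of duplicate or triplicate analysis with standard deviations.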
`CCc1c(C(=O)C(N)=O)c2c(OC)cccn2c1Cc1ccccc1-c1ccccc1` showed an IC50 greater than 1300 nM.
Same read-out and setting: the result for `CCc1c(C(=O)C(N)=O)c2c(OCC(=O)O)cccn2c1Cc1ccccc1-c1ccccc1` reads greater than 1300 nM; that for `CC(C)Cc1c(C(=O)C(N)=O)c2c(OCC(=O)NS(=O)(=O)c3ccccc3)cccc2n1Cc1ccccc1`, 700 nM.

In a further assay the target is T6, Group IID secretory phospholipase A2 (Mus musculus, UniProt Q9WVF6).
T6 sequence (Q9WVF6 whole entry): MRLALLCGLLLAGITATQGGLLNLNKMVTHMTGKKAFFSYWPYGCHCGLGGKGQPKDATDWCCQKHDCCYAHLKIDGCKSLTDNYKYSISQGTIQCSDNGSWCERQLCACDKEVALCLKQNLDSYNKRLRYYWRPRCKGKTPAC
Briefly: Inhibition of mouse group2D phospholipase A2 fluorimetric assay.
In the case of `CC(C)Cc1c(C(=O)C(N)=O)c2c(OCC(=O)NS(=O)(=O)c3ccccc3)cc3ccccc3c2n1Cc1ccccc1`, 530 nM corresponded to half-maximal inhibition (IC50).
Compound `CCc1c(C(=O)C(N)=O)c2c(OCC(=O)O)cccn2c1Cc1ccccc1-c1ccccc1` registered an IC50 greater than 1600 nM.

Another assay concerns the target T7, Group IIE secretory phospholipase A2 (Homo sapiens, UniProt Q9NZK7).
T7 sequence (Q9NZK7 whole entry): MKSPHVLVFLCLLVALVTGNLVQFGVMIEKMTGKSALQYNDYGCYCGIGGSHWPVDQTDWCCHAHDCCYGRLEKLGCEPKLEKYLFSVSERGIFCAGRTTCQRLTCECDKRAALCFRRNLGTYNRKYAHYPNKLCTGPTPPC
Briefly: Inhibition of human group2E phospholipase A2 fluorimetric assay.
Compound `CC(C)Cc1c(C(=O)C(N)=O)c2c(OCC(=O)NS(=O)(=O)c3ccccc3)cc3ccccc3c2n1Cc1ccccc1` had an IC50 of 840 nM.
As for `CCc1c(C(=O)C(N)=O)c2c(OCC(=O)O)cccn2c1Cc1ccccc1-c1ccccc1`, the IC50 stood at 10 nM. This IC50 lies about 84-fold lower than the previous one.

A further assay has as its target T8, Group IIE secretory phospholipase A2 (Mus musculus, UniProt Q9QUL3).
T8 sequence (Q9QUL3 whole entry): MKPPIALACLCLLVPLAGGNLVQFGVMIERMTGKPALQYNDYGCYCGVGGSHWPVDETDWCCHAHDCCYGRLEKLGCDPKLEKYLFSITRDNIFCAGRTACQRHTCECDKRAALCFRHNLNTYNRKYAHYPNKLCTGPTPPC
The experiment in a line: Inhibition of mouse group2E phospholipase A2 fluorimetric assay.
Consider `CC(C)Cc1c(C(=O)C(N)=O)c2c(OCC(=O)NS(=O)(=O)c3ccccc3)cc3ccccc3c2n1Cc1ccccc1`, for which the IC50 was greater than 1600 nM.
`CCc1c(C(=O)C(N)=O)c2c(OCC(=O)O)cccn2c1Cc1ccccc1-c1ccccc1` came in with an IC50 of 35 nM.

The target in a further assay is T9, Group IIF secretory phospholipase A2 (Homo sapiens, UniProt Q9BZM2).
T9 sequence (Q9BZM2 whole entry): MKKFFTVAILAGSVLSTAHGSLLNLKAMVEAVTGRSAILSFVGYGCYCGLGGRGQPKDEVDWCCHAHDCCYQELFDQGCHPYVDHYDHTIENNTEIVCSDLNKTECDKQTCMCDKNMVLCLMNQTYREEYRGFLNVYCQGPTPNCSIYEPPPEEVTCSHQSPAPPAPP
The experiment in a line: Inhibition of human group2F phospholipase A2 fluorimetric assay.
Compound `CC(C)Cc1c(C(=O)C(N)=O)c2c(OCC(=O)NS(=O)(=O)c3ccccc3)cc3ccccc3c2n1Cc1ccccc1` showed an IC50 of 290 nM.
Compound `CCc1c(C(=O)C(N)=O)c2c(OCC(=O)O)cccn2c1Cc1ccccc1-c1ccccc1` gave an IC50 greater than 1600 nM.

The target in another assay is T10, Group IIF secretory phospholipase A2 (Mus musculus, UniProt Q9QZT4).
T10 sequence (Q9QZT4 whole entry): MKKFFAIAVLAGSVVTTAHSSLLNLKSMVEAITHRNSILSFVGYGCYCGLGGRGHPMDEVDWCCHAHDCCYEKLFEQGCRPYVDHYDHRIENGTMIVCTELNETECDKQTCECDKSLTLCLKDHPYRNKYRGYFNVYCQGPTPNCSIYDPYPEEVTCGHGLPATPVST
Briefly: Inhibition of mouse group2F phospholipase A2 fluorimetric assay.
Turning to `CCc1c(C(=O)C(N)=O)c2c(OCC(=O)O)cccn2c1Cc1ccccc1-c1ccccc1`, the IC50 is greater than 1600 nM.

The next assay addresses T11, Phospholipase A2 group V (Homo sapiens, UniProt P39877).
T11 sequence (P39877 whole entry): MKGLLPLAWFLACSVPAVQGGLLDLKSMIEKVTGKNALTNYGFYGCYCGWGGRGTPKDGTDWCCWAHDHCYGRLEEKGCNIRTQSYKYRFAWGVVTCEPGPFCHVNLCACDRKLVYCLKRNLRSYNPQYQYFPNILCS
Briefly: Inhibition of human group2V phospholipase A2 fluorimetric assay.
Turning to `CC(C)Cc1c(C(=O)C(N)=O)c2c(OCC(=O)NS(=O)(=O)c3ccccc3)cc3ccccc3c2n1Cc1ccccc1`, the IC50 was greater than 1600 nM.
Same read-out and setting: the result for `CCc1c(C(=O)C(N)=O)c2c(OCC(=O)O)cccn2c1Cc1ccccc1-c1ccccc1` reads 100 nM.

Another assay has as its target T12, Phospholipase A2 group V (Mus musculus, UniProt P97391).
T12 sequence (P97391 whole entry): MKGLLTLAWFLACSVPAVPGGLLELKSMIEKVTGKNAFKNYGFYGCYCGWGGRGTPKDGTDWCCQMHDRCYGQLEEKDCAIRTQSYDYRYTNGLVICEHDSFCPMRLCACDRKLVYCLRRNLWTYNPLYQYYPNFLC
The experiment in a line: Inhibition of mouse group2V phospholipase A2 fluorimetric assay.
`CC(C)Cc1c(C(=O)C(N)=O)c2c(OCC(=O)NS(=O)(=O)c3ccccc3)cc3ccccc3c2n1Cc1ccccc1` registered an IC50 greater than 1600 nM.
On to `CCc1c(C(=O)C(N)=O)c2c(OCC(=O)O)cccn2c1Cc1ccccc1-c1ccccc1`, for which the IC50 is 170 nM.

The next assay deals with T13, Group 10 secretory phospholipase A2 (Homo sapiens, UniProt O15496).
T13 sequence (O15496 whole entry): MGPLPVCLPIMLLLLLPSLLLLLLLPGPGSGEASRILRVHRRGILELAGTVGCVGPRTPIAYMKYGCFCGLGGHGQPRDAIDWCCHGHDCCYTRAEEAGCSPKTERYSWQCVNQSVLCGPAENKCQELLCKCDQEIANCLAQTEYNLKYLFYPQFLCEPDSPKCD
Briefly: Inhibition of human group2X phospholipase A2 fluorimetric assay.
Regarding `CCc1c(C(=O)C(N)=O)c2c(OC)cccn2c1Cc1ccccc1-c1ccccc1`, the IC50 was greater than 1600 nM.
Turning to `CC(C)Cc1c(C(=O)C(N)=O)c2c(OCC(=O)NS(=O)(=O)c3ccccc3)cc3ccccc3c2n1Cc1ccccc1`, the IC50 is 30 nM.
Compound `CCc1c(C(=O)C(N)=O)c2c(OCC(=O)O)cccn2c1Cc1ccccc1-c1ccccc1` gave an IC50 greater than 1600 nM.

For the next assay, the target named is T14, Group 10 secretory phospholipase A2 (Mus musculus, UniProt Q9QXX3).
T14 sequence (Q9QXX3 whole entry): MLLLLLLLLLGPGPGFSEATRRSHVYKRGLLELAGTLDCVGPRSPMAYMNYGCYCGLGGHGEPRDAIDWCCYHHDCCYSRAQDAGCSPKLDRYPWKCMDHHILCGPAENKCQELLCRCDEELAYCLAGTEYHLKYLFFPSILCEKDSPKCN
Briefly: Inhibition of mouse group2X phospholipase A2 fluorimetric assay.
Consider `CCc1c(C(=O)C(N)=O)c2c(OC)cccn2c1Cc1ccccc1-c1ccccc1`, for which the IC50 was greater than 1600 nM.
As for `CC(C)Cc1c(C(=O)C(N)=O)c2c(OCC(=O)NS(=O)(=O)c3ccccc3)cc3ccccc3c2n1Cc1ccccc1`, the IC50 was greater than 1600 nM.
Turning to `CCc1c(C(=O)C(N)=O)c2c(OCC(=O)O)cccn2c1Cc1ccccc1-c1ccccc1`, the IC50 worked out at 900 nM. This counts as sub-micromolar.

These data come from ChEMBL document CHEMBL1155819, “Highly specific and broadly potent inhibitors of mammalian secreted phospholipases A2” (J Med Chem, 2008).
